Measurements published in ChEMBL document CHEMBL1143246, “Design and synthesis of bicyclic pyrimidinones as potent and orally bioavailable HIV-1 integrase inhibitors” (J Med Chem, 2008).

Experiments:
[1] = test system: Human immunodeficiency virus 1; assay: Antiviral activity against HIV1 in human MT4 cell assessed as inhibition of virus spread in presence of 10% fetal bovine serum; format: functional; settings: Human immunodeficiency virus 1, MT4; read-out: CIC95
In short: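 Spread of HIV-1 infection in MT-4 human T-lymphoid cell culture with 10% fetal bovine serum; CIC95 is the concentration inhibiting spread by ≥95%; mean of at least three independent experiments.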

[2] = test system: Human immunodeficiency virus 1; assay: Antiviral activity against HIV1 in human MT4 cell assessed as inhibition of virus spread in presence of 50% normal human serum; format: functional; settings: Human immunodeficiency virus 1, MT4; read-out: CIC95
In short: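 Spread of HIV-1 infection in MT-4 human T-lymphoid cell culture with 50% normal human serum; CIC95 is the concentration inhibiting spread by ≥95%; mean of at least three independent experiments.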

[3] = Protein binding in rat plasma; format: ADME, cell-free; settings: read-out: PPB (converted)
In short: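 Plasma protein binding was measured by ultrafiltration after a 1 h incubation of compound in plasma at 37 °C.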

[4] = Protein binding in dog plasma; format: ADME, cell-free, Canis lupus familiaris; settings: read-out: PPB (converted)
In short: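 Plasma protein binding measured by ultrafiltration after incubation at 37 °C for 1 h.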

[5] = test system: Liver microsomes; assay: Metabolic stability in rat liver microsomes in presence of NADPH and UDPGA; format: ADME, Microsome
In short: (§1)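 Multiple time points over 1 h: compound 1 µM with liver microsomes 1 mg/mL, in the presence of both UDPGA and NADPH; degradation followed by LC/MS/MS.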

[6] = test system: Liver; assay: Metabolic stability in dog liver microsomes in presence of NADPH and UDPGA; format: ADME, Canis lupus familiaris, Microsome; in short: as §1
[7] = test system: Canis familiaris; assay: Oral bioavailability in dog at 2 mg/kg; format: ADME, organism-based, Canis lupus familiaris; settings: in vivo
In short: (§2)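 In vivo PK: iv dosing in DMSO/PEG400/H₂O mixtures, oral dosing as methylcellulose suspension. Half-life was taken after iv dosing; AUC and Cmax after po dosing.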

[8] = Oral bioavailability in rat at 10 mg/kg; format: ADME, organism-based; settings: in vivo; in short: as §2
[9] = Oral bioavailability in rhesus monkey at 10 mg/kg; format: ADME, organism-based, Macaca mulatta; settings: in vivo
[10] = Plasma clearance in rat at 3 mg/kg, iv or 10 mg/kg, po; format: ADME, organism-based
[11] = Plasma clearance in rhesus monkey at 2 mg/kg, iv or 10 mg/kg, po; format: ADME, organism-based, Macaca mulatta
In short: (§3)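 Rhesus dosed 2 mg/kg iv in DMSO; oral arm 10 mg/kg as 0.5% methylcellulose suspension; plasma clearance and iv half-life.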

[12] = Half life in rat at 3 mg/kg, iv; format: ADME, organism-based; set-up: dose 3 mg/kg, route intravenous; settings: in vivo; in short: as §2
[13] = Half life in dog at 1 mg/kg, iv; format: ADME, organism-based, Canis lupus familiaris; set-up: dose 1 mg/kg, route intravenous; settings: in vivo; in short: as §2
[14] = Half life in rhesus monkey at 2 mg/kg, iv; format: ADME, organism-based, Macaca mulatta; set-up: dose 2 mg/kg, route intravenous; settings: in vivo; in short: as §3
[15] = test system: Canis familiaris; assay: AUC in dog at 2 mg/kg, po; format: ADME, organism-based, Canis lupus familiaris, Plasma; set-up: dose 2 mg/kg, route oral; settings: in vivo; in short: as §2
[16] = AUC in rhesus monkey at 10 mg/kg, po; format: ADME, organism-based, Macaca mulatta; set-up: dose 10 mg/kg, route oral; settings: plasma
[17] = Cmax in dog at 4 mg/kg, po; format: ADME, organism-based, Canis lupus familiaris; set-up: dose 4 mg/kg, route oral; settings: in vivo; in short: as §2
[18] = Cmax in dog at 2 mg/kg, po; format: ADME, organism-based, Canis lupus familiaris; set-up: dose 2 mg/kg, route oral; settings: in vivo; in short: as §2
[19] = Cmax in rhesus monkey at 10 mg/kg, po; format: ADME, organism-based, Macaca mulatta; set-up: dose 10 mg/kg, route oral; settings: in vivo
[20] = Volume of distribution at steady state in rat at 3 mg/kg, iv or 10 mg/kg, po; format: ADME, organism-based; settings: in vivo, read-out: Vdss
In short: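 Rats received 3 mg/kg intravenously in DMSO/PEG400/H₂O (20%-60%-20%) and 10 mg/kg orally as a 1% methylcellulose suspension. Volume of distribution was derived from the plasma profiles.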

[21] = molecular target: T1, DNA polymerase alpha catalytic subunit (Homo sapiens, UniProt P09884); assay: Inhibition of human DNA polymerase alpha
T1 sequence (P09884 whole entry): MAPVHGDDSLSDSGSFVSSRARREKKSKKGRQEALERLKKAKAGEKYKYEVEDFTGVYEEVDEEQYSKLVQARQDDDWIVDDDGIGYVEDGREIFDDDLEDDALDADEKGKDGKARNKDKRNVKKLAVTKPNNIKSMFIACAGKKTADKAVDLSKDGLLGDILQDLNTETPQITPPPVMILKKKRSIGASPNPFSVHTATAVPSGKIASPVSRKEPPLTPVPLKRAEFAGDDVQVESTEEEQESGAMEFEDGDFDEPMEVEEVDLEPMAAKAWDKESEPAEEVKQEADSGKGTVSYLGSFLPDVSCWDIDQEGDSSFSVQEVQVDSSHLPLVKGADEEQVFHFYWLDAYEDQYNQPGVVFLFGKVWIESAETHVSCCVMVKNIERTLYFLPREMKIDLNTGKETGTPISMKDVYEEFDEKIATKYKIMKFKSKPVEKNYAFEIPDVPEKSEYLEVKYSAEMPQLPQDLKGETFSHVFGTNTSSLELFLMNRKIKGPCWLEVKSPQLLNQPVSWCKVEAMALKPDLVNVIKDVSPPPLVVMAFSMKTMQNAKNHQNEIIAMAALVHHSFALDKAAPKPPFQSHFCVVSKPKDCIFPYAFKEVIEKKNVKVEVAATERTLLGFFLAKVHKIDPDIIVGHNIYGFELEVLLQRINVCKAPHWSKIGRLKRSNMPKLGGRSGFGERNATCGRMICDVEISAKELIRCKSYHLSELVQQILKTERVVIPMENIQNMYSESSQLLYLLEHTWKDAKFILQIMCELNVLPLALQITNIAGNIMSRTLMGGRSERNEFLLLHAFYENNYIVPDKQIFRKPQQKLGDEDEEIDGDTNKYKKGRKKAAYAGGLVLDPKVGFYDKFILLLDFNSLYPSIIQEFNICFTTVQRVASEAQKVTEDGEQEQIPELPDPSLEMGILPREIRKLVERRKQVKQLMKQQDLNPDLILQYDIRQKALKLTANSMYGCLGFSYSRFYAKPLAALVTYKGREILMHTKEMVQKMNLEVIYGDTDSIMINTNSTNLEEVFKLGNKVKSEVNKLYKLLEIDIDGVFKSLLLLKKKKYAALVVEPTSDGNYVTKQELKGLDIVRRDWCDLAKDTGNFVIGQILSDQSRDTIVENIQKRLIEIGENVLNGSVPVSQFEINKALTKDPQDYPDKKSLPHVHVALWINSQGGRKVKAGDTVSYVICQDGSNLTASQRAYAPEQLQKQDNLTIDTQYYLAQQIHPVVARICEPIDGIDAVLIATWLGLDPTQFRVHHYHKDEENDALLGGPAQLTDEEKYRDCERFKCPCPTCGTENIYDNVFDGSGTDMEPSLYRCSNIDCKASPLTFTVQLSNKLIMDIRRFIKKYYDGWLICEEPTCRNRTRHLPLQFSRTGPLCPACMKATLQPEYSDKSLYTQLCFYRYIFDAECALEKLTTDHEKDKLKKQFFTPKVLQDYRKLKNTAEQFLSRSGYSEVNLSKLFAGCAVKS

[22] = molecular target: DNA polymerase beta (Homo sapiens, UniProt P06746); assay: Inhibition of human DNA polymerase beta
[23] = Inhibition of human DNA polymerase gamma
[24] = Inhibition of HIV-RNase-H; set-up: species or system Human immunodeficiency virus
[25] = molecular target: Voltage-gated inwardly rectifying potassium channel KCNH2 (Homo sapiens, UniProt Q12809); assay: Inhibition of human ERG
Sequence of Voltage-gated inwardly rectifying potassium channel KCNH2 (Q12809 whole entry): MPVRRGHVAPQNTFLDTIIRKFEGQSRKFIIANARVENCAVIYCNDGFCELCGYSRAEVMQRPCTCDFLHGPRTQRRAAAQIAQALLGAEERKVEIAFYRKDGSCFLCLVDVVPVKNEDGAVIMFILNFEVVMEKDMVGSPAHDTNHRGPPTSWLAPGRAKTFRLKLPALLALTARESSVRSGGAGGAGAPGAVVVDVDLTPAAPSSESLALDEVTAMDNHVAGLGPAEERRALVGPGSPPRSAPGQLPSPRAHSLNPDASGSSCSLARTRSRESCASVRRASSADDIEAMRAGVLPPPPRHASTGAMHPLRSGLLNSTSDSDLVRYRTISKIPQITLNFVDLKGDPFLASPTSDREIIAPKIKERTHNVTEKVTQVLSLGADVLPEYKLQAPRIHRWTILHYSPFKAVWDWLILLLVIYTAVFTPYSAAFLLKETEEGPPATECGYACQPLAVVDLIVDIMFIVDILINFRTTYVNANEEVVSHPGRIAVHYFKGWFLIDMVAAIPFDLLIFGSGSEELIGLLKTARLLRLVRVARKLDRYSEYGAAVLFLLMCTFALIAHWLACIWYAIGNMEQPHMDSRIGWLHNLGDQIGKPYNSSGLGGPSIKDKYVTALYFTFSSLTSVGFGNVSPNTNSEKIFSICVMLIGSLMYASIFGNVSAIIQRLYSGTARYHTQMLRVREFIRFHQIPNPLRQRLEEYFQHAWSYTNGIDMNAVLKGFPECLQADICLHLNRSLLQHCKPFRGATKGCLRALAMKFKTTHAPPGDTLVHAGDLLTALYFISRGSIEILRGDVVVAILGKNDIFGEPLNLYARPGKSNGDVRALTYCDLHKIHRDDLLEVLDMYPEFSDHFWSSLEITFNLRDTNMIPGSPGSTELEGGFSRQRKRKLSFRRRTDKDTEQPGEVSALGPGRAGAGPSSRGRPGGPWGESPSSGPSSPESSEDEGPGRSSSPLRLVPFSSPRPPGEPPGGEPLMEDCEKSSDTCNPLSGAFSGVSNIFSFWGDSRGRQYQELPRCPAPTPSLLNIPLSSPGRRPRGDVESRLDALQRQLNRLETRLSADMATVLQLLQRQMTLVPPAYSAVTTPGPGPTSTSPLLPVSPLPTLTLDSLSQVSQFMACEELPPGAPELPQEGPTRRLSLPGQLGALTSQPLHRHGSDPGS

[26] = molecular target: Cytochrome P450 2C19 (Homo sapiens, UniProt P33261); assay: Inhibition of CYP2C19; format: ADME
Sequence of Cytochrome P450 2C19 (P33261 whole entry): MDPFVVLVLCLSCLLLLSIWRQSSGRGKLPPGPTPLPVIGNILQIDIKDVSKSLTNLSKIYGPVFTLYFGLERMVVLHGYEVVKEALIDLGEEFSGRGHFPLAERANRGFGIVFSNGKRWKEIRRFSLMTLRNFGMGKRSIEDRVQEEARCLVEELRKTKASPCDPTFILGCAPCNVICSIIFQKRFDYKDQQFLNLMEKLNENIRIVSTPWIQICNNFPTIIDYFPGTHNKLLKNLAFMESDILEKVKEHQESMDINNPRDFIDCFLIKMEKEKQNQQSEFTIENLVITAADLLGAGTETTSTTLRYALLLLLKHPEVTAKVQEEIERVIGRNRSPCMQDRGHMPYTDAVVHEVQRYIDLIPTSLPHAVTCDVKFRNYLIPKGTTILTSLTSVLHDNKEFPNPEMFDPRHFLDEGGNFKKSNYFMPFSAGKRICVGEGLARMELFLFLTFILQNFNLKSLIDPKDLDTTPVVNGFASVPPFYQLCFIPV

[27] = molecular target: Cytochrome P450 2C9 (Homo sapiens, UniProt P11712); assay: Inhibition of CYP2C9; format: ADME
Sequence of Cytochrome P450 2C9 (P11712 whole entry): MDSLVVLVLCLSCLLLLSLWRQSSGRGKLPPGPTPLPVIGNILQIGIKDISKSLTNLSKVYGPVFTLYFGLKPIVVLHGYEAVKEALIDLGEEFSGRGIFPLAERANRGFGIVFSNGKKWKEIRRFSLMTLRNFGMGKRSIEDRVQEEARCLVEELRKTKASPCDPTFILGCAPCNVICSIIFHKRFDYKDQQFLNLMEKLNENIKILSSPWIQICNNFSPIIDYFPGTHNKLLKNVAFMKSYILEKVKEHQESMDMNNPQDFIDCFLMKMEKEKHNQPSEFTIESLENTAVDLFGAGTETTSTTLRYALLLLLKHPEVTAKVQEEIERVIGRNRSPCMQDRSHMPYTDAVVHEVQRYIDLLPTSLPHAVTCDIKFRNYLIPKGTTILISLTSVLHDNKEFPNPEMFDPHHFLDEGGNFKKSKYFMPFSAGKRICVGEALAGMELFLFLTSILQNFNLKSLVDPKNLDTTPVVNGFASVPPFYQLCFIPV

[28] = molecular target: Cytochrome P450 2D6 (Homo sapiens, UniProt P10635); assay: Inhibition of CYP2D6; format: ADME
Sequence of Cytochrome P450 2D6 (P10635 whole entry): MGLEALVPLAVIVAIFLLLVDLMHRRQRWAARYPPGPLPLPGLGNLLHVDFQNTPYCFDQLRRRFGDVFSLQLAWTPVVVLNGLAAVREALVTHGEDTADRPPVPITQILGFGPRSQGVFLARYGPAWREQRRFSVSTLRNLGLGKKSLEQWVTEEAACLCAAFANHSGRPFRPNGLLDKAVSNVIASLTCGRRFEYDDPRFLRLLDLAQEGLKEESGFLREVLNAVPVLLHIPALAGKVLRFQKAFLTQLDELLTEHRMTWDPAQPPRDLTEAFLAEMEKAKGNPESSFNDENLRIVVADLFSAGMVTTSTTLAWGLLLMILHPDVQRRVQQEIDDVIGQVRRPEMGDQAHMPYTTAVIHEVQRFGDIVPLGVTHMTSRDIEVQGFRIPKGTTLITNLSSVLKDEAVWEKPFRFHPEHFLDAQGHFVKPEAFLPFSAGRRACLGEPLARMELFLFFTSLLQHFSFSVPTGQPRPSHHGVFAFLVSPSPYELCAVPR

[29] = molecular target: Cytochrome P450 3A4 (Homo sapiens, UniProt P08684); assay: Inhibition of CYP3A4; format: ADME
Sequence of Cytochrome P450 3A4 (P08684 whole entry): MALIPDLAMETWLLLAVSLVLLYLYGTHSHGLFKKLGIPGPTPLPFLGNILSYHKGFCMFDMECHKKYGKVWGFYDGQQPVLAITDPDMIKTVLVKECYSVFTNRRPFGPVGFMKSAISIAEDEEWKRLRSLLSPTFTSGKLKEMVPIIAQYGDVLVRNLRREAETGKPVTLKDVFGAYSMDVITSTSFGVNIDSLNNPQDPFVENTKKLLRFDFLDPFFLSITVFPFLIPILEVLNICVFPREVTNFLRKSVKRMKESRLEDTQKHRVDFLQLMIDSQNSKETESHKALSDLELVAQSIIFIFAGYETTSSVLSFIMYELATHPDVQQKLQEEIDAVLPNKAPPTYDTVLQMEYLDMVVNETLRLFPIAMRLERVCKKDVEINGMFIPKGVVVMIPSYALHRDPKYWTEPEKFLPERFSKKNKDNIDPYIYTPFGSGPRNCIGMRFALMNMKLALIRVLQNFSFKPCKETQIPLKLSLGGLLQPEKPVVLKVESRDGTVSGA

[30] = test system: Liver microsomes; assay: Metabolic stability in human liver microsomes in presence of NADPH and UDPGA; format: ADME, Microsome; in short: as §1
[31] = Inhibition of recombinant HIV1 integrase strand transfer activity
[32] = AUC in rat at 10 mg/kg, po; settings: plasma
[33] = organism: Homo sapiens; assay: Protein binding in human plasma; settings: read-out: PPB (converted)
[34] = Volume of distribution at steady state in dog at 1 mg/kg, iv or 2 mg/kg, po; settings: in vivo, read-out: Vdss
[35] = Volume of distribution at steady state in rhesus monkey at 2 mg/kg, iv or 10 mg/kg, po; settings: in vivo, read-out: Vdss

fraction unbound [3]: 0.06
fraction unbound [4]: 0.24
Stability [5]: 11 µL/min/mg
Stability [6]: 4 µL/min/mg
F [7]: 61%
bioavailability [8]: 64%
bioavailability [9]: 31%
clearance [10]: 7 mL/min/kg
clearance [11]: 8 mL/min/kg
half-life [12]: 7.4 h
half-life [13]: 2.1 h
half-life [14]: 2.6 h
AUC [15]: 31 µM·h
AUC [16]: 14 µM·h
Cmax [17]: 27 µM
Cmax [18]: 25 µM
Cmax [19]: 10 µM
Vd [20]: 0.7 L/kg
IC50 [21]: > 10 µM
IC50 [22]: > 10 µM
IC50 [23]: > 10 µM
IC50 [24]: > 50 µM
IC50 [26]: > 100 µM
IC50 [27]: 75 µM
IC50 [28]: > 100 µM
IC50 [29]: > 100 µM
Stability [30]: 3 µL/min/mg
IC50 [31]: 0.012 µM
AUC [32]: 37 µM·h
fraction unbound [33]: 0.19
Vd [34]: 0.9 L/kg
Vd [35]: 0.7 L/kg
SMILES: CN(C)C(=O)C(=O)N(C)[C@H]1CCCCn2c1nc(C(=O)NCc1ccc(F)cc1)c(O)c2=O
IC95 [1]: 0.01 µM
IC95 [2]: 0.013 µM
IC50 [25]: > 10 µM
